# Assay results as given in ChEMBL document CHEMBL4043228, “Design and synthesis of pregnenolone/2-cyanoacryloyl conjugates with dual NF-κB inhibitory and anti-proliferative activities” (Bioorg Med Chem Lett, 2017).
# Activity calls are given as the source filed them. No cut-off for these calls is given here.
# What was measured:
# HepG2 = assay: Antiproliferative activity against human HepG2 cells after 48 hrs by MTT assay; type: functional, cell-based; settings: HepG2, 48 h
# In short: (§1)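 Tumour cell lines MCF-7, A549, H157, HepG2 and HL-60 were tested by MTT method; doxorubicin served as positive control.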
# NCI-H157 = assay: Antiproliferative activity against human NCI-H157 cells after 48 hrs by MTT assay; type: functional, cell-based; settings: NCI-H157, 48 h; in short: as §1
# HL-60 = assay: Antiproliferative activity against human HL60 cells after 48 hrs by MTT assay; type: functional, cell-based; settings: HL-60, 48 h; in short: as §1
# [1] = Inhibition of TNFalpha-stimulated NF-kappaB (unknown origin) activation expressed in HEK293 cells incubated for 6 hrs with TNFalpha followed by incubation in dark for 30 mins by luciferase reporter gene assay; type: cell-based; settings: Homo sapiens
# In short: (§2)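 HEK293 cells stably carrying NF-κB-responsive luciferase reporter (selected with 1 mg/mL G418) seeded, after 24 h stimulated with TNF-α 0.2 μg/mL, then exposed to compounds for 6 h; lysate incubated with luciferase substrate 30 min in dark, luminescence read. Screening at 20 µg/mL as percent inhibition; IC50 from nine concentrations, 0.78-20 μM. PS-341 reference.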
# MCF7 = assay: Antiproliferative activity against human MCF7 cells after 48 hrs by MTT assay; type: functional, cell-based; settings: MCF7, 48 h; in short: as §1
# [2] = Cytotoxicity against HEK293 cells assessed as cell viability at 20 ug/ml relative to control; type: cell-based; settings: human, read-out: Activity
# In short: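 HEK293/NF-κB reporter cells exposed to compounds at 20 µg/mL; cytotoxicity assessed.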
# A549 = assay: Antiproliferative activity against human A549 cells after 48 hrs by MTT assay; type: functional, cell-based; settings: A549, 48 h; in short: as §1
# Homo sapiens [3] = organism: Homo sapiens; assay: Inhibition of TNFalpha-stimulated NF-kappaB (unknown origin) activation assessed as IkappaBalpha degradation at 10 uM after 4 hrs by Western blot analysis
# Homo sapiens [4] = organism: Homo sapiens; assay: Inhibition of TNFalpha-stimulated NF-kappaB (unknown origin) activation expressed in HEK293 cells at 20 ug/ml incubated for 6 hrs with TNFalpha followed by incubation in dark for 30 mins by luciferase reporter gene assay relative to control; type: cell-based; in short: as §2
smiles,measurement,setting,value
CC(=O)[C@H]1CC[C@H]2[C@@H]3CC=C4C[C@@H](OC(=O)NCCNC(=O)/C(C#N)=C/c5ccc([N+](=O)[O-])cc5)CC[C@]4(C)[C@H]3CC[C@]12C,IC50,HepG2,> 50 µM
same,IC50,NCI-H157,> 50 µM
same,IC50,HL-60,10.1 µM
same,IC50,[1],10.3 µM
same,IC50,MCF7,> 50 µM
same,viability at 20 ug/ml,[2],74.5%
same,IC50,A549,> 50 µM
same,inhibition,Homo sapiens [3],Active
same,inhibition,Homo sapiens [4],78.3%
CC(C)C[C@H](NC(=O)[C@H](Cc1ccccc1)NC(=O)c1cnccn1)B(O)O [BORTEZOMIB],IC50,[1],0.03 µM
COc1ccccc1/C=C(\C#N)C(=O)NCCNC(=O)O[C@H]1CC[C@@]2(C)C(=CC[C@H]3[C@@H]4CC[C@H](C(C)=O)[C@@]4(C)CC[C@@H]32)C1,inhibition,Homo sapiens [4],17.8%
CC(=O)[C@H]1CC[C@H]2[C@@H]3CC=C4C[C@@H](OC(=O)NCCNC(=O)/C(C#N)=C/c5ccc(C#N)cc5)CC[C@]4(C)[C@H]3CC[C@]12C,IC50,HepG2,> 50 µM
same,IC50,NCI-H157,24.5 µM
same,IC50,HL-60,> 100 µM
same,IC50,[1],7.5 µM
same,IC50,MCF7,> 50 µM
same,viability at 20 ug/ml,[2],64.4%
same,IC50,A549,> 50 µM
same,inhibition,Homo sapiens [4],64.4%
CC(=O)[C@H]1CC[C@H]2[C@@H]3CC=C4C[C@@H](OC(=O)NCCNC(=O)/C(C#N)=C/c5cccc(C#N)c5)CC[C@]4(C)[C@H]3CC[C@]12C,IC50,HepG2,> 50 µM
same,IC50,NCI-H157,21.3 µM
same,IC50,HL-60,15.6 µM
same,IC50,[1],3.3 µM
same,IC50,MCF7,8.8 µM
same,viability at 20 ug/ml,[2],59.6%
same,IC50,A549,30.9 µM
same,inhibition,Homo sapiens [4],81.4%
COc1ccc(/C=C(\C#N)C(=O)NCCNC(=O)O[C@H]2CC[C@@]3(C)C(=CC[C@H]4[C@@H]5CC[C@H](C(C)=O)[C@@]5(C)CC[C@@H]43)C2)cc1,inhibition,Homo sapiens [4],22.3%
CC(=O)[C@H]1CC[C@H]2[C@@H]3CC=C4C[C@@H](OC(=O)NCCNC(=O)/C(C#N)=C/c5ccc(C(C)C)cc5)CC[C@]4(C)[C@H]3CC[C@]12C,inhibition,Homo sapiens [4],2.1%
COc1cc(/C=C(\C#N)C(=O)NCCNC(=O)O[C@H]2CC[C@@]3(C)C(=CC[C@H]4[C@@H]5CC[C@H](C(C)=O)[C@@]5(C)CC[C@@H]43)C2)ccc1O,inhibition,Homo sapiens [4],34.6%
CC(=O)[C@H]1CC[C@H]2[C@@H]3CC=C4C[C@@H](OC(=O)NCCNC(=O)/C(C#N)=C/c5ccc6c(c5)OCCO6)CC[C@]4(C)[C@H]3CC[C@]12C,inhibition,Homo sapiens [4],4.2%
COc1cccc2c1C(=O)c1c(O)c3c(c(O)c1C2=O)C[C@@](O)(C(=O)CO)C[C@@H]3O[C@H]1C[C@H](N)[C@H](O)[C@H](C)O1 [DOXORUBICIN],IC50,NCI-H157,0.61 µM
same,IC50,HL-60,0.91 µM
same,IC50,MCF7,4.4 µM
same,IC50,A549,11 µM
COc1cccc(/C=C(\C#N)C(=O)NCCNC(=O)O[C@H]2CC[C@@]3(C)C(=CC[C@H]4[C@@H]5CC[C@H](C(C)=O)[C@@]5(C)CC[C@@H]43)C2)c1,inhibition,Homo sapiens [4],22.2%
CC(=O)[C@H]1CC[C@H]2[C@@H]3CC=C4C[C@@H](OC(=O)NCCNC(=O)CC#N)CC[C@]4(C)[C@H]3CC[C@]12C,IC50,HepG2,> 50 µM
same,IC50,NCI-H157,> 50 µM
same,IC50,HL-60,> 50 µM
same,IC50,[1],12.4 µM
same,IC50,MCF7,> 50 µM
same,viability at 20 ug/ml,[2],87.9%
same,IC50,A549,> 50 µM
same,inhibition,Homo sapiens [4],74.4%
CC(=O)[C@H]1CC[C@H]2[C@@H]3CC=C4C[C@@H](OC(=O)NCCNC(=O)/C(C#N)=C/c5ccc(F)cc5)CC[C@]4(C)[C@H]3CC[C@]12C,inhibition,Homo sapiens [4],43.1%
CC(=O)[C@H]1CC[C@H]2[C@@H]3CC=C4C[C@@H](OC(=O)NCCNC(=O)/C(C#N)=C/c5ccc(O)c(O)c5)CC[C@]4(C)[C@H]3CC[C@]12C,inhibition,Homo sapiens [4],59.3%
CC(=O)[C@H]1CC[C@H]2[C@@H]3CC=C4C[C@@H](OC(=O)NCCNC(=O)/C(C#N)=C/c5ccc(Cl)cc5)CC[C@]4(C)[C@H]3CC[C@]12C,inhibition,Homo sapiens [4],18.8%
COc1ccc(/C=C(\C#N)C(=O)NCCNC(=O)O[C@H]2CC[C@@]3(C)C(=CC[C@H]4[C@@H]5CC[C@H](C(C)=O)[C@@]5(C)CC[C@@H]43)C2)cc1OC,inhibition,Homo sapiens [4],5.8%
CC(=O)[C@H]1CC[C@H]2[C@@H]3CC=C4C[C@@H](OC(=O)NCCNC(=O)/C(C#N)=C/c5ccc(Br)cc5)CC[C@]4(C)[C@H]3CC[C@]12C,inhibition,Homo sapiens [4],15.9%
CC(=O)[C@H]1CC[C@H]2[C@@H]3CC=C4C[C@@H](OC(=O)NCCNC(=O)/C(C#N)=C/c5cccc(F)c5)CC[C@]4(C)[C@H]3CC[C@]12C,IC50,HepG2,> 50 µM
same,IC50,NCI-H157,17.9 µM
same,IC50,HL-60,45.6 µM
same,IC50,[1],7.1 µM
same,IC50,MCF7,6.1 µM
same,viability at 20 ug/ml,[2],60.8%
same,IC50,A549,> 50 µM
same,inhibition,Homo sapiens [4],64.2%
CC(=O)[C@H]1CC[C@H]2[C@@H]3CC=C4C[C@@H](OC(=O)NCCNC(=O)/C(C#N)=C/c5ccc(O)cc5)CC[C@]4(C)[C@H]3CC[C@]12C,inhibition,Homo sapiens [4],44.9%
CC(=O)[C@H]1CC[C@H]2[C@@H]3CC=C4C[C@@H](OC(=O)NCCNC(=O)OC(C)(C)C)CC[C@]4(C)[C@H]3CC[C@]12C,IC50,HepG2,> 50 µM
same,IC50,NCI-H157,> 50 µM
same,IC50,HL-60,> 50 µM
same,IC50,[1],12.2 µM
same,IC50,MCF7,> 50 µM
same,viability at 20 ug/ml,[2],85.5%
same,IC50,A549,> 50 µM
same,inhibition,Homo sapiens [4],76.6%
COc1cc(/C=C(\C#N)C(=O)NCCNC(=O)O[C@H]2CC[C@@]3(C)C(=CC[C@H]4[C@@H]5CC[C@H](C(C)=O)[C@@]5(C)CC[C@@H]43)C2)cc(OC)c1O,inhibition,Homo sapiens [4],5%
CC(=O)[C@H]1CC[C@H]2[C@@H]3CC=C4C[C@@H](OC(=O)NCCNC(=O)/C(C#N)=C/c5ccc(N(C)C)cc5)CC[C@]4(C)[C@H]3CC[C@]12C,inhibition,Homo sapiens [4],1.2%
CC(=O)[C@H]1CC[C@H]2[C@@H]3CC=C4C[C@@H](OC(=O)NCCNC(=O)/C(C#N)=C/c5cccc(Cl)c5)CC[C@]4(C)[C@H]3CC[C@]12C,inhibition,Homo sapiens [4],46.4%
CC(=O)[C@H]1CC[C@H]2[C@@H]3CC=C4C[C@@H](OC(=O)NCCNC(=O)/C(C#N)=C/c5ccccc5)CC[C@]4(C)[C@H]3CC[C@]12C,inhibition,Homo sapiens [4],46.7%
CCN(CC)c1ccc(/C=C(\C#N)C(=O)NCCNC(=O)O[C@H]2CC[C@@]3(C)C(=CC[C@H]4[C@@H]5CC[C@H](C(C)=O)[C@@]5(C)CC[C@@H]43)C2)cc1,inhibition,Homo sapiens [4],0.5%
COc1cc(/C=C(\C#N)C(=O)NCCNC(=O)O[C@H]2CC[C@@]3(C)C(=CC[C@H]4[C@@H]5CC[C@H](C(C)=O)[C@@]5(C)CC[C@@H]43)C2)cc(O)c1OC,inhibition,Homo sapiens [4],22.6%
COc1ccc(/C=C(\C#N)C(=O)NCCNC(=O)O[C@H]2CC[C@@]3(C)C(=CC[C@H]4[C@@H]5CC[C@H](C(C)=O)[C@@]5(C)CC[C@@H]43)C2)cc1O,inhibition,Homo sapiens [4],14.5%
CC(=O)[C@H]1CC[C@H]2[C@@H]3CC=C4C[C@@H](OC(=O)NCCNC(=O)/C(C#N)=C/c5cccc(Br)c5)CC[C@]4(C)[C@H]3CC[C@]12C,inhibition,Homo sapiens [4],30.9%
CC(=O)[C@H]1CC[C@H]2[C@@H]3CC=C4C[C@@H](OC(=O)NCCNC(=O)/C(C#N)=C/c5cccc([N+](=O)[O-])c5)CC[C@]4(C)[C@H]3CC[C@]12C,IC50,HepG2,> 50 µM
same,IC50,NCI-H157,30.6 µM
same,IC50,HL-60,11.2 µM
same,IC50,[1],2.5 µM
same,IC50,MCF7,6.5 µM
same,viability at 20 ug/ml,[2],54.7%
same,IC50,A549,36.2 µM
same,inhibition,Homo sapiens [4],83.9%
